≈ marks a conversion by molar mass, not a printed value. Calls of active or inactive are those of the source. No cut-off for these calls is given here.
Key:
Leishmania mexicana = assay: Antileishmanial activity against Leishmania mexicana MNYC/BZ/62/M promastigotes after 120 hrs by [3H]thymidine uptake assay; assay type: functional, organism-based
In short: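 Promastigotes were seeded at 1.5 x 10^6/ml in triplicate and exposed to 0.01 to 100 µg/ml compound for 72 or 120 h. [3H]thymidine was added for the last 16 h. Percent inhibition = 100 − (cpm treated/cpm untreated × 100). Amphotericin B (0.27–1.6 µM) was the positive control.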

Trypanosoma cruzi [1] = assay: Antitrypanosomal activity against Trypanosoma cruzi epimastigotes after 72 hrs by [3H]thymidine uptake assay; assay type: functional, organism-based
In short: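 Epimastigotes were seeded at 1.5 x 10^6/ml in triplicate with compound up to 100 µg/ml for 72 or 120 h, with [3H]thymidine pulsed for the final 16 h. Inhibition % = 100 − (cpm treated/cpm untreated × 100). Benznidazole (5 to 20 µM) was the positive control. Results are means ± SEM.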

Trypanosoma cruzi [2] = assay: Antitrypanosomal activity against Trypanosoma cruzi trypomastigotes infected in C3H/HeN mouse assessed survival rate at 1 mg/kg/day, ip treated from day 5 to 10 postinfection measured on 100th day postinfection; assay type: functional; details: route intraperitoneal
In short: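 Male inbred C3H/HeN mice, 6 to 8 weeks old, 27.2 ± 0.9 g, in groups of five, infected ip with 5 x 10^3 bloodstream trypomastigotes. Circulating parasites confirmed on day 5 by microhematocrit. Dosed ip daily, 1 mg/kg/day, on days 5 to 10 postinfection, in 0.1 M PBS pH 7.2; vehicle alone as negative control. Deaths recorded daily; three independent experiments.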

Trypanosoma cruzi [3] = assay: Antitrypanosomal activity against Trypanosoma cruzi trypomastigotes infected in C3H/HeN mouse assessed as reduction in parasitemia at 1 mg/kg/day, ip treated from day 5 to 10 postinfection measured during acute phase of infection relative to control; assay type: functional; details: route intraperitoneal
In short: (§1)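 Male C3H/HeN mice (6–8 weeks, groups of five) were infected ip with 5 x 10^3 bloodstream trypomastigotes, with parasitemia confirmed on day 5 by microhematocrit. Dosing was 1 mg/kg/day ip in 0.1 M PBS pH 7.2 on days 5–10; vehicle served as negative control. Tail blood (5 µl, lysed 1:5 in NH4Cl/Tris) was counted by Neubauer chamber every 2 days. Deaths were recorded daily. Three independent experiments were run.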

[4] = Cytotoxicity against BALB/c mouse T cell after 24 hrs by trypan blue exclusion method; assay type: cell-based; details: T cells
In short: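 BALB/c mouse T lymphocytes at 2 x 10^6/ml were exposed to 0.1, 1, 10 and 50 µg/ml compound for 24 h. Viability was scored by trypan blue exclusion. Results are means ± SEM of three experiments done in duplicate.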

[5] = Selectivity index, ratio of CC50 for mouse T cells to IC50 for Trypanosoma cruzi trypomastigotes; assay type: functional, T-cell
In short: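 SI = 50% cytotoxic concentration on murine T lymphocytes (24 h, trypan blue exclusion) divided by IC50 against bloodstream trypomastigotes (24 h, Neubauer count of live parasites).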

Trypanosoma cruzi [6] = assay: Antitrypanosomal activity against Trypanosoma cruzi trypomastigotes infected in C3H/HeN mouse assessed as decrease in parasitemia at 1 mg/kg/day, ip treated from day 5 to 10 postinfection measured on day 16; assay type: functional, organism-based; in short: as §1
Trypanosoma cruzi [7] = assay: Antitrypanosomal activity against Trypanosoma cruzi trypomastigotes after 24 hrs by counting remaining live parasites in a Neubauer chamber

Row | SMILES | IC50 (Leishmania mexicana) | IC50 (Trypanosoma cruzi [1]) | Activity (Trypanosoma cruzi [2]) | fold change (FC) (Trypanosoma cruzi [3]) | CC50 at 24 h [4] | Selectivity Index [5] | inhibition (Trypanosoma cruzi [6]) | IC50 (Trypanosoma cruzi [7])
1 | C=C1C(=O)O[C@@H]2[C@H]1CC[C@H](C)[C@]1(CCC(=O)O1)[C@@]2(C)O [PSILOSTACHYIN A] | 0.12 µg/mL (≈ 0.428 µM) | 1.22 µg/mL (≈ 4.35 µM) | 100% | 1.5 | 25.7 µg/mL (≈ 91.7 µM) | 33.8 | Active | 0.76 µg/mL (≈ 2.71 µM)
2 | C=C1C(=O)O[C@@H]2C[C@H](C)[C@]3(O)CCC(=O)[C@@]3(C)C[C@H]12 [PERUVIN] | 0.39 µg/mL (≈ 1.48 µM) | 1.65 µg/mL (≈ 6.24 µM) |  |  | 35 µg/mL (≈ 132 µM) | 0.7 |  | 52.8 µg/mL (≈ 200 µM)

Reference: ChEMBL document CHEMBL1275436, “Trypanocidal and leishmanicidal activities of sesquiterpene lactones from Ambrosia tenuifolia Sprengel (Asteraceae)” (Antimicrob Agents Chemother, 2008)
